Active and inactive are the calls of the source. No cut-off for these calls is given here.
How the values were obtained:
[1] = tested on: Mus musculus; test: Sedative-hypnotic effect in mouse assessed as decrease locomotor activity score at 100 mg/kg, ip after 0.5 hrs by actophotometer; format: functional; conditions: route intraperitoneal
Procedure, shortened: (§1)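 Locomotor activity in mice was read as a digital photocell score on an actophotometer. Baseline was taken 24 h before treatment, then at 30 min and 1 h after 100 mg/kg i.p. Controls received PEG 400. Percent decrease was calculated from the 1 h values. Results are mean ± SEM of six mice, compared with Student's t test.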

[2] = tested on: Mus musculus; test: Sedative-hypnotic effect in mouse assessed as decrease locomotor activity score at 100 mg/kg, ip after 1 hr by actophotometer; format: functional; conditions: route intraperitoneal; procedure, shortened: as §1
[3] = tested on: Mus musculus; test: Sedative-hypnotic effect in mouse assessed as inhibition of locomotor activity at 100 mg/kg, ip by actophotometer; format: functional; conditions: route intraperitoneal; procedure, shortened: as §1
[4] = tested on: Mus musculus; test: Anticonvulsant activity in mouse assessed as inhibition of maximal electroshock-induced seizures at 300 mg/kg, ip after 0.5 hrs; format: functional, organism-based; design: dose 300 mg/kg
Procedure, shortened: (§2)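 Male albino mice (CF-1 or Swiss, 18–25 g) received compound suspended in polyethylene glycol 400, i.p., 0.01 ml/g, at 30, 100 and 300 mg/kg. Maximal electroshock and subcutaneous pentylenetetrazole seizure tests were run at 0.5 and 4 h by a previously reported procedure.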

[5] = tested on: Mus musculus; test: Anticonvulsant activity in mouse assessed as inhibition of maximal electroshock-induced seizures at 300 mg/kg, ip after 4 hrs; format: functional, organism-based; design: dose 300 mg/kg; procedure, shortened: as §2
[6] = tested on: Mus musculus; test: Anticonvulsant activity in mouse assessed as inhibition of pentylenetetrazole-induced seizure at 300 mg/kg, ip after 0.5 hrs; format: functional, organism-based; design: dose 300 mg/kg; procedure, shortened: as §2
[7] = tested on: Mus musculus; test: Anticonvulsant activity in mouse assessed as inhibition of pentylenetetrazole-induced seizure at 300 mg/kg, ip after 4 hrs; format: functional, organism-based; design: dose 300 mg/kg; procedure, shortened: as §2
[8] = tested on: Mus musculus; test: Neurotoxicity in mouse at 300 mg/kg, ip after 4 hrs by rotarod test; format: toxicity, organism-based; design: dose 300 mg/kg, route intraperitoneal; conditions: in vivo
Procedure, shortened: (§3)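 Mice dosed i.p. at 30, 100 and 300 mg/kg in PEG 400 were examined 0.5 and 4 h later on a rotorod. Animals were pre-trained on a 3.2 cm rod turning at 6 rpm. Neurotoxicity meant failing to keep equilibrium for at least 1 min in each of three trials. The value is the minimum dose affecting half or more of the animals.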

[9] = tested on: Mus musculus; test: Neurotoxicity in mouse assessed as loss of righting reflux at 100 mg/kg, ip after 0.5 hrs; format: toxicity, organism-based; design: dose 100 mg/kg, route intraperitoneal; conditions: in vivo
[10] = tested on: Mus musculus; test: Neurotoxicity in mouse at 300 mg/kg, ip after 0.5 hrs by rotarod test; format: toxicity, organism-based; design: dose 300 mg/kg, route intraperitoneal; conditions: in vivo; procedure, shortened: as §3
[11] = tested on: Mus musculus; test: Anticonvulsant activity in ip dosed mouse assessed as inhibition of maximal electroshock-induced seizures after 0.5 hrs; format: functional; procedure, shortened: as §2
[12] = tested on: Mus musculus; test: Anticonvulsant activity in ip dosed mouse assessed as inhibition of maximal electroshock-induced seizures after 4 hrs; format: functional; procedure, shortened: as §2
[13] = tested on: Mus musculus; test: Anticonvulsant activity in ip dosed mouse assessed as inhibition of pentylenetetrazole-induced seizure after 0.5 hrs; format: functional; procedure, shortened: as §2
[14] = tested on: Mus musculus; test: Anticonvulsant activity in ip dosed mouse assessed as inhibition of pentylenetetrazole-induced seizure after 4 hrs; format: functional; procedure, shortened: as §2
[15] = tested on: Mus musculus; test: Neurotoxicity in ip dosed mouse after 0.5 hrs by rotarod test; format: toxicity, organism-based; conditions: in vivo; procedure, shortened: as §3
[16] = tested on: Mus musculus; test: Neurotoxicity in ip dosed mouse after 4 hrs by rotarod test; format: toxicity, organism-based; conditions: in vivo; procedure, shortened: as §3
[17] = tested on: Rattus norvegicus; test: Antidepressant activity in Wistar rat assessed as increase in immobility time at 30 mg/kg, ip after 30 mins by forced-swimming test; format: functional; conditions: route intraperitoneal
[18] = tested on: Mus musculus; test: Toxicity in mouse at 300 mg/kg, ip; format: organism-based; design: dose 300 mg/kg, route intraperitoneal; conditions: in vivo
[19] = tested on: Mus musculus; test: Sedative-hypnotic effect in mouse assessed as decrease locomotor activity score at 25 mg/kg, po after 0.5 hrs by actophotometer; format: functional
[20] = tested on: Mus musculus; test: Sedative-hypnotic effect in mouse assessed as decrease locomotor activity score at 25 mg/kg, po after 1 hr by actophotometer; format: functional
[21] = tested on: Mus musculus; test: Sedative-hypnotic effect in mouse assessed as inhibition of locomotor activity at 25 mg/kg, po by actophotometer; format: functional
[22] = tested on: Mus musculus; test: Neurotoxicity in mouse at 100 mg/kg, ip after 0.25 hrs by rotarod test; format: toxicity, organism-based; design: dose 100 mg/kg, route intraperitoneal; conditions: in vivo
[23] = tested on: Mus musculus; test: Neurotoxicity in mouse at 100 mg/kg, ip after 1 hr by rotarod test; format: toxicity, organism-based; design: dose 100 mg/kg, route intraperitoneal; conditions: in vivo

Row | SMILES | Activity [1] | Activity [2] | inhibition in vivo at 100 mg/kg [3] | Activity [4] | Activity [5] | Activity [6] | Activity [7] | Activity [8] | Activity [10] | Activity [12] | also measured
1 | COc1ccc(/C=C/c2nc3ccccc3c(=O)n2-c2nnc(-c3ccccc3)s2)cc1 | 419.24 | 210.24 | 55% | inactive | inactive | inactive | inactive | Not Active |  |  | Activity [9]: Toxic
2 | Cc1ccc(/C=C/c2nc3ccccc3c(=O)n2-c2nnc(/C=C/c3ccccc3)s2)cc1 | 310.32 | 123.32 | 67% | inactive | inactive | inactive | inactive | Not Active | Not Active |  | 
3 | NC(=O)N1c2ccccc2C=Cc2ccccc21 [CARBAMAZEPINE] |  |  |  |  |  |  |  |  |  | 100 mg/kg | Activity [11]: 30 mg/kg; Activity [13]: 100 mg/kg; Activity [14]: 300 mg/kg; Activity [15]: 100 mg/kg; Activity [16]: 300 mg/kg; Activity [17]: 240.3 s
4 | Cc1ccc(/C=C/c2nc3ccccc3c(=O)n2-c2nnc(-c3cccc(Cl)c3)s2)cc1 | 298.67 | 128.94 | 65% | inactive | inactive |  |  | Not Active | Not Active |  | Activity [13]: 300 mg/kg; Activity [14]: 300 mg/kg
5 | COc1ccc(/C=C/c2nc3ccccc3c(=O)n2-c2nnc(/C=C/c3ccccc3)s2)cc1 | 362.37 | 228.32 | 51% | inactive | inactive | inactive | inactive | Not Active | Not Active |  | 
6 | O=c1c2ccccc2nc(/C=C/c2ccccc2)n1-c1nnc(-c2ccccc2)s1 | 472.31 | 249.45 | 55% |  | inactive | inactive |  | Not Active | Not Active |  | Activity [11]: 30 mg/kg; Activity [18]: Toxic
7 | O=C1NC(=O)C(c2ccccc2)(c2ccccc2)N1 [PHENYTOIN] |  |  |  |  |  | inactive | inactive |  |  | 30 mg/kg | Activity [11]: 30 mg/kg; Activity [15]: 100 mg/kg; Activity [16]: 100 mg/kg; Activity [19]: 251.02; Activity [20]: 164.1; inhibition in vivo at 25 mg/kg [21]: 70%
8 | Cc1ccc(-c2nnc(-n3c(/C=C/c4ccccc4)nc4ccccc4c3=O)s2)cc1 | 531 | 467 |  | inactive | inactive | inactive | inactive | Not Active | Not Active |  | 
9 | COc1ccc(/C=C/c2nc3ccccc3c(=O)n2-c2nnc(-c3ccc(OC)cc3)s2)cc1 | 308.13 | 180.3 | 59% | inactive | inactive | inactive | inactive | Not Active |  |  | Activity [15]: 300 mg/kg
10 | CCCC(CCC)C(=O)[O-].[Na+] [VALPROATE SODIUM] |  |  |  | inactive | inactive |  | inactive | Not Active | Not Active |  | Activity [13]: 300 mg/kg
11 | O=c1c2ccccc2nc(/C=C/c2ccccc2)n1-c1nnc(-c2ccc(Cl)cc2)s1 | 250.62 | 132.04 | 68% |  |  |  |  | Not Active | Not Active | 100 mg/kg | Activity [11]: 100 mg/kg; Activity [13]: 300 mg/kg; Activity [14]: 300 mg/kg
12 | CCC1(C)CC(=O)NC1=O (centres undefined) [ETHOSUXIMIDE] |  |  |  | inactive | inactive |  | inactive | Not Active | Not Active |  | Activity [13]: 300 mg/kg
13 | O=c1c2ccccc2nc(/C=C/c2ccccc2)n1-c1nnc(-c2cccc(Cl)c2)s1 | 319.57 | 165.52 | 63% | inactive |  | inactive | inactive | Not Active |  | 100 mg/kg | Activity [15]: 300 mg/kg; Activity [22]: Toxic; Activity [23]: Toxic
14 | COc1ccc(/C=C/c2nc3ccccc3c(=O)n2-c2nnc(-c3cccc(Cl)c3)s2)cc1 | 292.39 | 110.45 | 66% | inactive |  | inactive | inactive | Not Active | Not Active | 300 mg/kg | 
15 | Cc1ccc(/C=C/c2nc3ccccc3c(=O)n2-c2nnc(-c3ccc(C)cc3)s2)cc1 | 291.39 | 92.2 | 71% | inactive | inactive | inactive | inactive | Not Active | Not Active |  | 
16 | Cc1ccc(/C=C/c2nc3ccccc3c(=O)n2-c2nnc(-c3ccccc3)s2)cc1 | 353.52 | 185.15 | 55% | inactive | inactive | inactive | inactive | Not Active | Not Active |  | 
17 | Cc1ccc(/C=C/c2nc3ccccc3c(=O)n2-c2nnc(-c3ccc(Cl)cc3)s2)cc1 | 373.56 | 153.08 | 64% | inactive |  | inactive | inactive | Not Active | Not Active | 300 mg/kg | 
18 | COc1ccc(/C=C/c2nc3ccccc3c(=O)n2-c2nnc(-c3ccc(Cl)cc3)s2)cc1 | 306.98 | 155.31 | 62% | inactive |  |  |  | Not Active | Not Active | 300 mg/kg | Activity [14]: 300 mg/kg
19 | O=c1c2ccccc2nc(/C=C/c2ccccc2)n1-c1nnc(/C=C/c2ccccc2)s1 | 372.87 | 489.92 |  | inactive | inactive | inactive | inactive | Not Active |  |  | Activity [15]: 300 mg/kg
20 | COc1ccc(/C=C/c2nc3ccccc3c(=O)n2-c2nnc(-c3ccc(C)cc3)s2)cc1 | 315.46 | 142.19 | 64% | inactive | inactive |  | inactive | Not Active | Not Active |  | Activity [13]: 300 mg/kg
21 | COc1ccc(-c2nnc(-n3c(/C=C/c4ccc(C)cc4)nc4ccccc4c3=O)s2)cc1 | 272.19 | 137.19 | 65% | inactive | inactive | inactive | inactive | Not Active | Not Active |  | 
22 | COc1ccc(-c2nnc(-n3c(/C=C/c4ccccc4)nc4ccccc4c3=O)s2)cc1 | 381.82 | 266.36 | 36% | inactive | inactive | inactive | inactive | Not Active | Not Active |  | 

Source: ChEMBL document CHEMBL1157208, “Synthesis and CNS depressant activity of some novel 3-[5-substituted 1,3,4-thiadiazole-2-yl]-2-styryl quinazoline-4(3H)-ones” (Eur J Med Chem, 2008)
